Screening data (PubChem BioAssay)
TRPC4 PAM – allosterically enhances the mouse TRPC4 cation channel; HEK293 TRPC4beta/mu-opioid, DAMGO EC20, Fluo-4 Ca2+ flux; active compounds read high; B-score at 10 µM; Q9QUQ5; hit rate 0.42% among 310,000;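 active = B-score of calcium response area above 5 SD of library B-scores, with initial fluorescence ratio within 5 SD of library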
TRPC6 inh – inhibitors of mouse TRPC6 channel | Q61143 | HEK293-TRPC6, membrane potential dye, ACh-evoked depolarization; active compounds read low | B-score at 10 µM | hit rate 1.1% among 310,000 | AID 2553;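 active = B-score under library mean minus 3 SD, initial fluorescence not abnormally high, positive integrated signal ratio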;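 also: B-score derived from integrated fluorescence ratio over the kinetic read; more negative B-score means stronger inhibition of depolarization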
Target sequence (Q61143 whole entry, looked up): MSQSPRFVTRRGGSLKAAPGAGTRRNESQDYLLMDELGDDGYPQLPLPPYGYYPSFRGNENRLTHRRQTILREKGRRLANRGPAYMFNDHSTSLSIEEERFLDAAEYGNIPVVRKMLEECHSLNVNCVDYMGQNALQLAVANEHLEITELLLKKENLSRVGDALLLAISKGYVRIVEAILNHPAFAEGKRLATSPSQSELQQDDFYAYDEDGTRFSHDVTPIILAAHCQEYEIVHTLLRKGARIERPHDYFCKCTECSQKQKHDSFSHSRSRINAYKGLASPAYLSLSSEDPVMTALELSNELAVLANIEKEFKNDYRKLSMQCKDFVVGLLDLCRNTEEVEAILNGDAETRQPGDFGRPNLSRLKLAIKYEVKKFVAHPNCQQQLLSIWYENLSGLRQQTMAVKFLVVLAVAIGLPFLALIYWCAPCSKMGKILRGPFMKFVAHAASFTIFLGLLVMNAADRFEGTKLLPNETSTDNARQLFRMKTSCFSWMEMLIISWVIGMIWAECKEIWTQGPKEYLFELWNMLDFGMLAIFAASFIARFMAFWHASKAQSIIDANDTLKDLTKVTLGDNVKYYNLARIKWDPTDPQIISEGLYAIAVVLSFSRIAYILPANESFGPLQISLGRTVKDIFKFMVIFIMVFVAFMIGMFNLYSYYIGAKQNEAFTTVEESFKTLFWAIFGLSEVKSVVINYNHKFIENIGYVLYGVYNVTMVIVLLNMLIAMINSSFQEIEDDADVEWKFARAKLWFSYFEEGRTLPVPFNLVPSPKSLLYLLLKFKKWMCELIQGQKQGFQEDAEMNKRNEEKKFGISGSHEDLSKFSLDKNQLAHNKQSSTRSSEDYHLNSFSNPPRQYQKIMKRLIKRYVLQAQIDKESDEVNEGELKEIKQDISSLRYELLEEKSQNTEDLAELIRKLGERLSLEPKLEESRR
TRPC4 act – opens the mouse TRPC4 cation channel; HEK293 TRPC4beta/mu-opioid, Fluo4 calcium fluorescence; active compounds read high; B-score at 10 µM; hit rate 0.49% among 310,000;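 active = B-score above 5 SD of library B-scores, and initial fluorescence ratio not above library mean plus 5 SD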;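 also: positive B-score marks a calcium rise read as TRPC4 activation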
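System: HEK293 cells stably co-expressing mouse TRPC4beta and mu-opioid receptor; Schedule: Fluo4 dye loading 45 min at room temperature, 110 s recording; Detection: Fluo4 fluorescence, kinetic; Evaluation: B-scored integrated calcium fluorescence ratio; Controls: buffer (low) and maximal DAMGO (high).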
TRPC6 activator – activates the mouse TRPC6 cation channel; Q61143; hit rate 0.13% among 310,000; HEK293-TRPC6 membrane potential dye fluorescence; active compounds read high; AID 2550; B-score at 10 µM;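 active = B-score of the integrated fluorescence ratio above library mean plus 3 SD, and starting fluorescence ratio within library mean plus 5 SD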;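 also: higher score means more depolarization so channel activation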
TRPC4 block – TRPC4 (mouse) channel inhibition. hit rate 0.39% among 300,000. B-score at 10 µM. AID 2247. HEK293 TRPC4beta/mu-opioid, DAMGO-evoked Fluo4 calcium flux; active compounds read low;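 active = B-score over 3 SD under the library average, no early fluorescence shift, positive overall ratio signal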
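test system = HEK293 cells with stable TRPC4beta plus mu-opioid receptor expression | detection = Fluo4 Ca2+ flux fluorescence | read-out = integrated fluorescence ratio relative to baseline, converted to per-well B score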
TRPC4 sel inh 2 – second check of whether TRPC6 inhibitors also affect mouse TRPC4 | shares compounds with TRPC6 inh | HEK293 TRPC4/MOR, membrane potential dye fluorescence; channel activated by saturating DAMGO dose | inhibition, % at 10 µM | hit rate 42% among 920 | AID 2776;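 active = compounds whose fluorescence signal differed from control wells by over 3 SD, either direction, in both duplicate plates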
TRPC4 spec – mouse TRPC4 off-target activity of TRPC6 inhibitors; shares compounds with TRPC6 inh; HEK293 TRPC4/mu-opioid, membrane potential fluorescence; activity change, negative = inhibition, % at 10 µM; hit rate 61% among 920;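 active = rise or fall in signal beyond 3 SD of buffer-only wells in both replicate plates, either sign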;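 also: integrated kinetic ratio of fluorescence range over baseline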
HEK293 MPD ctr 2-1 – second check of TRPC6 inhibitor effects in parental HEK293 cells; shares compounds with TRPC6 inh; parental HEK293 membrane potential dye fluorescence; maximal acetylcholine challenge after compound addition; signal change vs control, % at 10 µM; hit rate 31% among 920; AID 2779;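 active = membrane potential signal moving either way by over 3 SD of the maximum-effect control, in both duplicate plates, meaning non-specific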
HEK293 MPD ctr-1 – counter-screen for TRPC6 inhibitors: effect in parental HEK293 cells | shares compounds with TRPC6 inh | parental HEK293 membrane potential dye fluorescence | membrane potential signal change, % at 10 µM | AID 2780 | hit rate 60% among 920;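 active = membrane potential signal shifting up or down by more than 3 SD of buffer-only wells, on both duplicate plates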
HEK293 MPD ctr-2 – parental HEK293 nonspecific activity of TRPC6 modulators | AID 488924 | membrane potential dye fluorescence | hit rate 51% among 2,400 | shares compounds with TRPC6 inh | membrane potential signal change, % at 10 µM;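 active = membrane potential signal moves up or down beyond 5 SD from buffer-only wells, on both duplicate plates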
HEK293 MPD ctr 2-2 – second check of TRPC6 modulator effects in parental HEK293 cells | AID 488926 | hit rate 14% among 2,400 | membrane potential dye fluorescence; after compound, maximal acetylcholine stimulation | shares compounds with TRPC6 inh | inhibition, % at 10 µM;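 active = membrane potential signal drops by more than 5 SD from the mean control signal, in both duplicate plates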
TRPC4 ctr mod – tests whether TRPC6 modulators also affect mouse TRPC4; shares compounds with TRPC6 inh; HEK293 TRPC4/mu-opioid, membrane potential fluorescence; percent change from control (negative = decrease, positive = increase), % at 10 µM; hit rate 69% among 2,400; AID 488927;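 active = membrane potential signal moved up or down beyond 5 SD of buffer control wells, in both duplicate plates, actives on both sides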
TRPC4 ctr inh 2 – second selectivity test of TRPC6 modulators against mouse TRPC4; shares compounds with TRPC6 inh; HEK293 TRPC4/mu-opioid, membrane potential dye fluorescence; stimulated with maximal-effect DAMGO; inhibition, % at 10 µM; hit rate 55% among 2,400;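 active = drop in membrane potential signal beyond 5 SD of the control wells in both duplicate plates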;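 also: TRPC4 counter screen for TRPC6 hits run under conditions tuned for TRPC6 not TRPC4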
TRPC6 inh conf – confirmation of mouse TRPC6 inhibitors; shares compounds with TRPC6 inh; HEK293-TRPC6, membrane potential dye, ACh-evoked depolarization; inhibition, % at 10 µM; hit rate 43% among 3,300;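 active = fluorescence ratio falls more than 5 SD below the full-stimulation control mean, in both duplicate runs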;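 also: integrated fluorescence ratio of peak minus minimum over baseline after agonist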
TRPC6 act confirm – confirmation of mouse TRPC6 activators; shares compounds with TRPC6 inh; HEK293-TRPC6 membrane potential dye fluorescence, FDSS; activation, % at 10 µM; hit rate 11% among 2,800; AID 488961;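 active = ratio signal rise beyond 5 SD above unstimulated control wells' mean, seen in both duplicate runs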
Of the large screens only hits and unclear results are named; the others gave an inactive call (follow-up assays come after a bar, where shown); ! = a repeat was not active. Compounds with a hit are over-represented: about 2.3% of the library has one in this group of screens.

Cc1ccc(SCCNC(=S)Nc2ccccc2)cc1	none
CCOC(=O)c1c[nH]c2c(Cl)c(Cl)ccc2c1=O	TRPC6 inh -9.97 | TRPC4 sel inh 2 inactive | TRPC4 spec -24.6% | HEK293 MPD ctr 2-1 inactive | HEK293 MPD ctr-1 -298.0% | TRPC6 inh conf inactive | TRPC6 act confirm inactive
CC1CCC(C(C)C)C(OC(=O)Cn2c(-c3ccccc3)[n+](C)c3ccccc32)C1 (stereo not drawn)	TRPC6 inh -5.6!, TRPC6 activator 12 | HEK293 MPD ctr-2 506% | HEK293 MPD ctr 2-2 inactive | TRPC4 ctr mod 110% | TRPC4 ctr inh 2 60% | TRPC6 inh conf 63% | TRPC6 act confirm 176%
COc1ccccc1C1=NOC(Cn2c(NCCCO)nc3c2c(=O)n(C)c(=O)n3C)C1 (stereo not drawn)	none
CCc1ccc(-n2c(SCC(=O)Nc3cccc(S(=O)(=O)NC4=NCCCCC4)c3)nc3ccccc3c2=O)cc1	none
COC(=O)CN1C(=S)N(c2ccc(Cl)cc2)C(=O)C1CC(=O)Nc1ccc(F)cc1 (stereo not drawn)	none
CC(C)(C)c1ccc(C(=O)OCCN2CCCCC2)cc1	TRPC6 activator 13 | HEK293 MPD ctr-2 128% | HEK293 MPD ctr 2-2 inactive | TRPC4 ctr mod 26% | TRPC4 ctr inh 2 56% | TRPC6 inh conf inactive | TRPC6 act confirm 66%
Cc1cc(C)nc(CCNC(=O)CC2C(=O)NCCN2Cc2ccccc2)n1 (stereo not drawn)	none
CN1CCCN=C1COC(=O)C(O)(c1ccccc1)C1CCCCC1 (stereo not drawn)	TRPC6 inh -6.96 | TRPC4 sel inh 2 inactive | TRPC4 spec 0.2% | HEK293 MPD ctr 2-1 36.5% | HEK293 MPD ctr-1 inactive | TRPC6 inh conf 91.2% | TRPC6 act confirm inactive
CC(C)(C)NC(=O)C(=O)NNC(=O)c1cccc(F)c1	none
CCCCOc1ccc(CONS(=O)(=O)c2ccc(NC(C)=O)cc2)cc1Cl	none
CCOC(=O)C1=C(COc2ccccc2)NC(=O)NC1c1ccc(Cl)cc1 (stereo not drawn)	none
CCN(CC)CCSc1nnc(Nc2ccccc2)n1-c1ccccc1	TRPC6 inh -7.76 | TRPC4 sel inh 2 inactive | TRPC4 spec 2.4% | HEK293 MPD ctr 2-1 inactive | HEK293 MPD ctr-1 3.4% | TRPC6 inh conf inactive | TRPC6 act confirm inactive
COc1cc2c(c(OC)c1OC)-c1c(cc3c(c1OC)OCO3)[C@@H](OC(C)=O)[C@H](C)[C@H](C)C2	none
CN(C)c1ccc(/C=C(/C(=O)c2ccc(Cl)cc2Cl)n2cncn2)cc1	TRPC6 inh -6.4, TRPC4 act 52, TRPC6 activator 49 | HEK293 MPD ctr-2 active | HEK293 MPD ctr 2-2 active | TRPC4 ctr mod 266% | TRPC4 ctr inh 2 inactive | TRPC6 inh conf inactive | TRPC6 act confirm 487%
COc1ccc(-c2noc(CCCC(=O)NC3CCCCC3)n2)cc1	none
Cc1cc(C)nc(NC2=NC3CCCCC3N2)n1 (stereo not drawn)	TRPC6 inh -8.95 | HEK293 MPD ctr-2 191.5% | HEK293 MPD ctr 2-2 127.5% | TRPC4 ctr mod -10.0% | TRPC4 ctr inh 2 53.5% | TRPC6 inh conf 56.5% | TRPC6 act confirm inactive
Cc1ccc2nc(C(=O)N3CCc4c([nH]c5ccccc45)C3c3ccccn3)cn2c1 (stereo not drawn)	TRPC4 act 81
CC1=CC(C)(C)N(C(=O)CNC2CCCC2)c2cc(C)ccc21	TRPC6 inh -6.4 | HEK293 MPD ctr-2 125% | HEK293 MPD ctr 2-2 inactive | TRPC4 ctr mod 31% | TRPC4 ctr inh 2 45% | TRPC6 inh conf 54%
CC(=O)N1c2ccc(S(=O)(=O)N3CCC(C(=O)N4CCCC(C)C4)CC3)cc2CC1C (stereo not drawn)	none
COc1ccc(C(=O)OCC2CC(c3ccccc3)=NO2)cc1OC (stereo not drawn)	TRPC6 inh -5.07 | HEK293 MPD ctr-2 inactive | HEK293 MPD ctr 2-2 inactive | TRPC4 ctr mod inactive | TRPC4 ctr inh 2 inactive | TRPC6 inh conf inactive | TRPC6 act confirm inactive
C=CCn1c(SCCN2CCCC2)nc2c([nH]c3ccccc32)c1=O	TRPC4 PAM 17, TRPC6 inh -8.6 | HEK293 MPD ctr-2 inactive | HEK293 MPD ctr 2-2 inactive | TRPC4 ctr mod -18% | TRPC4 ctr inh 2 66% | TRPC6 inh conf 53% | TRPC6 act confirm inactive
O=C(Nc1ccccc1N1CCN(C(=O)c2ccccc2)CC1)c1ccc(Cl)cc1	none
CCN(CCCNc1ncnc2nc[nH]c12)c1cccc(C)c1	TRPC6 inh -6.3 | HEK293 MPD ctr-2 inactive | HEK293 MPD ctr 2-2 inactive | TRPC4 ctr mod inactive | TRPC4 ctr inh 2 inactive | TRPC6 inh conf inactive | TRPC6 act confirm inactive
CCn1cc(CN2CCCC(C(=O)Nc3ccc(-c4nc5ccccc5[nH]4)cc3)C2)c(C)n1 (stereo not drawn)	TRPC4 act 206
C(=N\Nc1nc(N2CCCCC2)nc(N2CCCCC2)n1)/c1c[nH]c2ccccc12	TRPC6 inh -7.86 | HEK293 MPD ctr-2 -55.5% | HEK293 MPD ctr 2-2 inactive | TRPC4 ctr mod -15.0% | TRPC4 ctr inh 2 42.5% | TRPC6 inh conf 58.5% | TRPC6 act confirm inactive
